According to ChEMBL document CHEMBL1141184, “Synthesis and biological study of a new series of 4'-demethylepipodophyllotoxin derivatives” (J Med Chem, 2005):

Species on record: Mus musculus
Experiment: Percent median survival time to that of control in mice on days 14,21 and 28
Assay type: functional
Conditions: not given
Summary of the method: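 BALB/c nude mice given 10^6 A549 cells orthotopically into left pleural space under anaesthesia; iv treatment on days 14, 21 and 28 after implantation. MTD = dose without toxic death and/or >20% weight loss; T/C (%) = median survival time treated/control ×100.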

Row | Structure (SMILES) | T/C [%]
1 | COc1cc([C@@H]2c3cc4c(cc3[C@@H](OC(=O)NCCN(C)C)[C@H]3C(=O)OC[C@H]23)OCO4)cc(OC)c1O | 152
2 | COc1cc([C@@H]2c3cc4c(cc3[C@@H](O[C@@H]3O[C@@H]5CO[C@@H](C)O[C@H]5[C@H](O)[C@H]3O)[C@H]3COC(=O)[C@H]23)OCO4)cc(OC)c1O [ETOPOSIDE] | 131
3 | COc1cc([C@@H]2c3cc4c(cc3[C@@H](OC(=O)N(C)CCN(C)C)C3COC(=O)[C@@H]32)OCO4)cc(OC)c1O (stereo not given in full) | 102
4 | COc1cc([C@@H]2c3cc4c(cc3[C@@H](OC(=O)NCCN(C)C)C3COC(=O)[C@@H]32)OCO4)cc(OC)c1O (stereo not given in full) | 151

Test system: L1210
Experiment: Percentage of L1210 cells in the G2M phase after treatment with compound at 0.1 uM concentration expressed as cell cycle effect
Assay type: functional, Mus musculus
Conditions: not given
Summary of the method: (§1)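 L1210 cells at 2.5×10^5 cells/mL exposed 21 h to the compound; fixed in 70% ethanol, stained 30 min at 20 °C in D-PBS with 100 µg/mL RNase A and 25 µg/mL propidium iodide; 10^4 cells per sample by flow cytometry; value is % of cells in G2M.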

Row | Structure (SMILES) | Activity [%]
5 | COc1cc([C@@H]2c3cc4c(cc3[C@@H](OC(=O)NCCN(C)C)C3COC(=O)[C@@H]32)OCO4)cc(OC)c1O (stereo not given in full) | 67

Test system: P388
Experiment: Maximum tolerated dose value on day 1 against mouse P388 leukemia cells
Assay type: functional
Conditions: not given
Summary of the method: (§2)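 B6D2F1 mice inoculated ip with 10^6 P388 cells (day 0), single iv dose on day 1. MTD = highest dose without toxic death and/or >20% weight loss. T/C (%) = median survival time treated/control ×100.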

Row | Structure (SMILES) | MTD [mg/kg]
6 | COc1cc([C@@H]2c3cc4c(cc3[C@@H](OC(=O)NCCN(C)C)[C@H]3C(=O)OC[C@H]23)OCO4)cc(OC)c1O | 12.5
7 | COc1cc([C@@H]2c3cc4c(cc3[C@@H](O[C@@H]3O[C@@H]5CO[C@@H](C)O[C@H]5[C@H](O)[C@H]3O)[C@H]3COC(=O)[C@H]23)OCO4)cc(OC)c1O [ETOPOSIDE] | 100
8 | COc1cc([C@@H]2c3cc4c(cc3[C@@H](OC(=O)N(C)CCN(C)C)C3COC(=O)[C@@H]32)OCO4)cc(OC)c1O (stereo not given in full) | 50
9 | COc1cc([C@@H]2c3cc4c(cc3[C@@H](OC(=O)NCCN(C)C)C3COC(=O)[C@@H]32)OCO4)cc(OC)c1O (stereo not given in full) | 6.25

Test system: L1210
Experiment: Percentage of L1210 cells in the G2M phase after treatment with compound at 2.5 uM concentration expressed as cell cycle effect
Assay type: functional, Mus musculus
Conditions: not given
Summary of the method: as §1

Row | Structure (SMILES) | Activity [%]
10 | COc1cc([C@@H]2c3cc4c(cc3[C@@H](O[C@@H]3O[C@@H]5CO[C@@H](C)O[C@H]5[C@H](O)[C@H]3O)[C@H]3COC(=O)[C@H]23)OCO4)cc(OC)c1O [ETOPOSIDE] | 76
11 | COc1cc([C@@H]2c3cc4c(cc3[C@@H](OC(=O)N(C)CCN(C)C)C3COC(=O)[C@@H]32)OCO4)cc(OC)c1O (stereo not given in full) | 77
12 | COc1cc([C@@H]2c3cc4c(cc3[C@@H](CCN(C)CCN(C)C)C3COC(=O)[C@@H]32)OCO4)cc(OC)c1O (stereo not given in full) | 75

Test system: L1210
Experiment: Inhibition of L1210 cell proliferation in cytotoxic assay
Assay type: functional, cell-based
Conditions: Mus musculus
Summary of the method: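 Murine L1210 leukaemia cells (nonadherent, exponential growth) in RPMI 1640 with 10% FCS, 2 mM glutamine, 10 mM HEPES pH 7.4; 48 h exposure to serial dilutions (compounds from 5 mM DMSO stock diluted in water). MTT added for 4 h at 37 °C, formazan dissolved in DMSO, OD 540 nm; IC50 by linear regression on linear part of dose–response; triplicate.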

Row | Structure (SMILES) | IC50 [nM]
13 | COc1cc([C@@H]2c3cc4c(cc3[C@@H](OC(=O)NCCCN(C)C)C3COC(=O)[C@@H]32)OCO4)cc(OC)c1O (stereo not given in full) | 340
14 | COc1cc([C@@H]2c3cc4c(cc3[C@@H](OCNCCN(C)C)C3COC(=O)[C@@H]32)OCO4)cc(OC)c1O (stereo not given in full) | 27900
15 | COc1cc([C@@H]2c3cc4c(cc3[C@@H](OC(=O)NCCN(C)C)[C@H]3C(=O)OC[C@H]23)OCO4)cc(OC)c1O | 88
16 | COc1cc([C@@H]2c3cc4c(cc3[C@@H](OC(=O)N(C)CCN(C)C)[C@H]3C(=O)OC[C@H]23)OCO4)cc(OC)c1O | 5200
17 | COc1cc([C@@H]2c3cc4c(cc3[C@@H](OC(=O)NCCCN)[C@H]3C(=O)OC[C@H]23)OCO4)cc(OC)c1O | 4300
18 | COc1cc([C@@H]2c3cc4c(cc3[C@@H](OC(=O)N(C)CCN(C)C)C3COC(=O)[C@@H]32)OCO4)cc(OC)c1O (stereo not given in full) | 1700
19 | COc1cc([C@@H]2c3cc4c(cc3[C@@H](OC(=O)N(C)CCCN)C3COC(=O)[C@@H]32)OCO4)cc(OC)c1O (stereo not given in full) | 240
20 | COc1cc([C@@H]2c3cc4c(cc3[C@@H](OC(=O)NCCCN)C3COC(=O)[C@@H]32)OCO4)cc(OC)c1O (stereo not given in full) | 1300
21 | COc1cc([C@@H]2c3cc4c(cc3[C@@H](OC(=O)N(C)CCCN(C)C)C3COC(=O)[C@@H]32)OCO4)cc(OC)c1O (stereo not given in full) | 960
22 | COc1cc([C@@H]2c3cc4c(cc3[C@@H](OC(=O)NCCN(C)C)C3COC(=O)[C@@H]32)OCO4)cc(OC)c1O (stereo not given in full) | 38
23 | COc1cc([C@@H]2c3cc4c(cc3[C@@H](CCN(C)CCN(C)C)C3COC(=O)[C@@H]32)OCO4)cc(OC)c1O (stereo not given in full) | 600
24 | COc1cc([C@@H]2c3cc4c(cc3[C@@H](OC(=O)N(C)CCCN(C)C)[C@H]3C(=O)OC[C@H]23)OCO4)cc(OC)c1O | 21000
25 | COc1cc([C@@H]2c3cc4c(cc3[C@@H](OC(=O)NCCCN(C)C)[C@H]3C(=O)OC[C@H]23)OCO4)cc(OC)c1O | 1400

Species on record: Mus musculus
Experiment: Percent median survival time to that of control in mice on day 1
Assay type: functional
Conditions: not given
Summary of the method: as §2

Row | Structure (SMILES) | T/C [%]
26 | COc1cc([C@@H]2c3cc4c(cc3[C@@H](OC(=O)NCCN(C)C)[C@H]3C(=O)OC[C@H]23)OCO4)cc(OC)c1O | 214
27 | COc1cc([C@@H]2c3cc4c(cc3[C@@H](O[C@@H]3O[C@@H]5CO[C@@H](C)O[C@H]5[C@H](O)[C@H]3O)[C@H]3COC(=O)[C@H]23)OCO4)cc(OC)c1O [ETOPOSIDE] | 233
28 | COc1cc([C@@H]2c3cc4c(cc3[C@@H](OC(=O)N(C)CCN(C)C)C3COC(=O)[C@@H]32)OCO4)cc(OC)c1O (stereo not given in full) | 182
29 | COc1cc([C@@H]2c3cc4c(cc3[C@@H](OC(=O)NCCN(C)C)C3COC(=O)[C@@H]32)OCO4)cc(OC)c1O (stereo not given in full) | 192

Test system: L1210
Experiment: Percentage of L1210 cells in the G2M phase after treatment with compound at 25 uM concentration expressed as cell cycle effect
Assay type: functional, Mus musculus
Conditions: not given
Summary of the method: as §1

Row | Structure (SMILES) | Activity [%]
30 | COc1cc([C@@H]2c3cc4c(cc3[C@@H](OC(=O)N(C)CCN(C)C)[C@H]3C(=O)OC[C@H]23)OCO4)cc(OC)c1O | 77

Test system: L1210
Experiment: Percentage of L1210 cells in the G2M phase after treatment with compound at 10 uM concentration expressed as cell cycle effect
Assay type: functional, Mus musculus
Conditions: not given
Summary of the method: as §1

Row | Structure (SMILES) | Activity [%]
31 | COc1cc([C@@H]2c3cc4c(cc3[C@@H](OC(=O)NCCCN(C)C)[C@H]3C(=O)OC[C@H]23)OCO4)cc(OC)c1O | 65

Test system: L1210
Experiment: Percentage of L1210 cells in the G2M phase after treatment with compound at 1 uM concentration expressed as cell cycle effect
Assay type: functional, Mus musculus
Conditions: not given
Summary of the method: as §1

Row | Structure (SMILES) | Activity [%]
32 | COc1cc([C@@H]2c3cc4c(cc3[C@@H](OC(=O)NCCCN(C)C)C3COC(=O)[C@@H]32)OCO4)cc(OC)c1O (stereo not given in full) | 72
33 | COc1cc([C@@H]2c3cc4c(cc3[C@@H](OC(=O)NCCN(C)C)[C@H]3C(=O)OC[C@H]23)OCO4)cc(OC)c1O | 83

Test system: A549
Experiment: Maximum tolerated dose after treatment on days 14, 21, and 28 against human A549 non-small-cell lung carcinoma
Conditions: not given

Row | Structure (SMILES) | MTD [mg/kg]
34 | COc1cc([C@@H]2c3cc4c(cc3[C@@H](OC(=O)NCCN(C)C)[C@H]3C(=O)OC[C@H]23)OCO4)cc(OC)c1O | 6.25
35 | COc1cc([C@@H]2c3cc4c(cc3[C@@H](O[C@@H]3O[C@@H]5CO[C@@H](C)O[C@H]5[C@H](O)[C@H]3O)[C@H]3COC(=O)[C@H]23)OCO4)cc(OC)c1O [ETOPOSIDE] | 70
36 | COc1cc([C@@H]2c3cc4c(cc3[C@@H](OC(=O)N(C)CCN(C)C)C3COC(=O)[C@@H]32)OCO4)cc(OC)c1O (stereo not given in full) | 25
37 | COc1cc([C@@H]2c3cc4c(cc3[C@@H](OC(=O)NCCN(C)C)C3COC(=O)[C@@H]32)OCO4)cc(OC)c1O (stereo not given in full) | 6.25

Molecular target: DNA topoisomerase 2-alpha (Homo sapiens) (UniProt P11388)
Experiment: Inhibition of human DNA topoisomerase II alpha as percent linear DNA after treatment with 20 uM
Conditions: not given

Sequence of DNA topoisomerase 2-alpha (Homo sapiens) (P11388 whole entry): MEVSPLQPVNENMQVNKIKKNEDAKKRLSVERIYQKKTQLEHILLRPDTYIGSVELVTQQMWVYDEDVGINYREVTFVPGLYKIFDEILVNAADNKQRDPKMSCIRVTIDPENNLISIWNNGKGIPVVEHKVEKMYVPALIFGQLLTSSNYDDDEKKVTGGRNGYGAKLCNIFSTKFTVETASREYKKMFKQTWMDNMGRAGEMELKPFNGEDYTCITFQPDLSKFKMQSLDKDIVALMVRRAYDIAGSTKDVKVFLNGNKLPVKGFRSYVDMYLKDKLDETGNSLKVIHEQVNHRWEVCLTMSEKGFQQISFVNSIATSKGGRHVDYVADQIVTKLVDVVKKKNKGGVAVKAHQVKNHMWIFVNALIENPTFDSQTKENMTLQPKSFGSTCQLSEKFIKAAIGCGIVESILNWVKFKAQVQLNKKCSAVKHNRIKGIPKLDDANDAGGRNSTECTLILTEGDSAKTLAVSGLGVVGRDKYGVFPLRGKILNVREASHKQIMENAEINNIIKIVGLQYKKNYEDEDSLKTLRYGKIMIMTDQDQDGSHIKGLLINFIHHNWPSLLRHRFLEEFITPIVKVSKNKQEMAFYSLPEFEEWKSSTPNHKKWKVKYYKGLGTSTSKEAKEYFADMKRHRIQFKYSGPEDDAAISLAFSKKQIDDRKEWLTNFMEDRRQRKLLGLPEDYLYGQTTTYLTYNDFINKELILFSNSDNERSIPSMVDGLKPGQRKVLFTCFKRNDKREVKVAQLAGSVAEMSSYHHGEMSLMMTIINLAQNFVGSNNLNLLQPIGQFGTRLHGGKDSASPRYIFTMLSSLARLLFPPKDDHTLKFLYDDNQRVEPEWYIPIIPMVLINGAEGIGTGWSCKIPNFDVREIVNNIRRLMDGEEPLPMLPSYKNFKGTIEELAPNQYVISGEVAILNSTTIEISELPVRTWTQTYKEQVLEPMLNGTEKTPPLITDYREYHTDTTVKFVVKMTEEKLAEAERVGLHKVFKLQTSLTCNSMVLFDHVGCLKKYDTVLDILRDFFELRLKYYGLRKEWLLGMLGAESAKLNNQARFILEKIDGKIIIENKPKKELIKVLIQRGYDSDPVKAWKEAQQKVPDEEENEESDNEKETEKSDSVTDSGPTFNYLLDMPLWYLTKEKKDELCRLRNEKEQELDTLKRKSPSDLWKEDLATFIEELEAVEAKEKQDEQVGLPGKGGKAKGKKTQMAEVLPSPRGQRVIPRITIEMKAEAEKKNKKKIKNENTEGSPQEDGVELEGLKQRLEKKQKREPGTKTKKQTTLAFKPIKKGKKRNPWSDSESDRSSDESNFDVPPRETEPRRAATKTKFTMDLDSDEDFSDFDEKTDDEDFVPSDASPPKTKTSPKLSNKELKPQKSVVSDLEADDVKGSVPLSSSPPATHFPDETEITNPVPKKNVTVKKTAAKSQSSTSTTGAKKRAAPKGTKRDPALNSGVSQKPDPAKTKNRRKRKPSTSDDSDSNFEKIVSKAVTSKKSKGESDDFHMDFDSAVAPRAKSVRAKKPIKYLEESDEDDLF

Row | Structure (SMILES) | percent linear DNA [%]
38 | COc1cc([C@@H]2c3cc4c(cc3[C@@H](OC(=O)NCCCN(C)C)C3COC(=O)[C@@H]32)OCO4)cc(OC)c1O (stereo not given in full) | 58
39 | COc1cc([C@@H]2c3cc4c(cc3[C@@H](OC(=O)NCCN(C)C)[C@H]3C(=O)OC[C@H]23)OCO4)cc(OC)c1O | 64
40 | COc1cc([C@@H]2c3cc4c(cc3[C@@H](O[C@@H]3O[C@@H]5CO[C@@H](C)O[C@H]5[C@H](O)[C@H]3O)[C@H]3COC(=O)[C@H]23)OCO4)cc(OC)c1O [ETOPOSIDE] | 50
41 | COc1cc([C@@H]2c3cc4c(cc3[C@@H](OC(=O)N(C)CCN(C)C)[C@H]3C(=O)OC[C@H]23)OCO4)cc(OC)c1O | 0
42 | COc1cc([C@@H]2c3cc4c(cc3[C@@H](OC(=O)NCCCN)[C@H]3C(=O)OC[C@H]23)OCO4)cc(OC)c1O | 0
43 | COc1cc([C@@H]2c3cc4c(cc3[C@@H](OC(=O)N(C)CCN(C)C)C3COC(=O)[C@@H]32)OCO4)cc(OC)c1O (stereo not given in full) | 27
44 | COc1cc([C@@H]2c3cc4c(cc3[C@@H](OC(=O)N(C)CCCN)C3COC(=O)[C@@H]32)OCO4)cc(OC)c1O (stereo not given in full) | 8
45 | COc1cc([C@@H]2c3cc4c(cc3[C@@H](OC(=O)NCCCN)C3COC(=O)[C@@H]32)OCO4)cc(OC)c1O (stereo not given in full) | 38
46 | COc1cc([C@@H]2c3cc4c(cc3[C@@H](OC(=O)N(C)CCCN(C)C)C3COC(=O)[C@@H]32)OCO4)cc(OC)c1O (stereo not given in full) | 17
47 | COc1cc([C@@H]2c3cc4c(cc3[C@@H](OC(=O)NCCN(C)C)C3COC(=O)[C@@H]32)OCO4)cc(OC)c1O (stereo not given in full) | 56
48 | COc1cc([C@@H]2c3cc4c(cc3[C@@H](CCN(C)CCN(C)C)C3COC(=O)[C@@H]32)OCO4)cc(OC)c1O (stereo not given in full) | 57
49 | COc1cc([C@@H]2c3cc4c(cc3[C@@H](OC(=O)N(C)CCCN(C)C)[C@H]3C(=O)OC[C@H]23)OCO4)cc(OC)c1O | 0
50 | COc1cc([C@@H]2c3cc4c(cc3[C@@H](OC(=O)NCCCN(C)C)[C@H]3C(=O)OC[C@H]23)OCO4)cc(OC)c1O | 0
